MIC and ED50 data for 14 molecules are collected here from ChEMBL document CHEMBL4325900, “Antibacterial activity evaluation of synthetic novel pleuromutilin derivatives in vitro and in experimental infection mice” (2019).

In brackets after ≈: the same amount, converted by molar mass.

Assay type in all cases: functional
For assay [1], the system named is Staphylococcus epidermidis. In words: Antibacterial activity against methicillin-sensitive Staphylococcus epidermidis after 24 hrs by NCCLS method. The method in brief:
(§1)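 Broth microdilution in Mueller-Hinton broth. Stocks at 1280 µg/mL in aqueous 10-20% DMSO, diluted to 128 µg/mL, then 2-fold serially to final 64 down to 0.125 µg/mL. Overnight MHB cultures diluted to 10^6~10^7 CFU/mL and added 1:1 to compound. Incubated 24 h at 37°C. MIC read from OD against MHB blank. Three parallels per concentration.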

Assay [2] relates to Staphylococcus aureus. In words: Antibacterial activity against methicillin-sensitive Staphylococcus aureus after 24 hrs by NCCLS method. The method in brief:
(§2)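 Broth microdilution in Mueller-Hinton broth. Stocks at 1280 µg/mL in aqueous 10-20% DMSO were diluted to 128 µg/mL, then serially 2-fold diluted giving final concentrations of 64 down to 0.125 µg/mL. Overnight MHB cultures were diluted to 10^6~10^7 CFU/mL, and 100 µL was added per well. Plates ran 24 h at 37°C. MIC was read from OD against an MHB blank, in triplicate.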

A further assay concerns Pasteurella multocida. The assay can be described thus: Antibacterial activity against Pasteurella multocida after 24 hrs by NCCLS method. In a few lines:
as §2

In assay [3] the test system is Staphylococcus aureus. The assay can be described thus: Antibacterial activity against methicillin-resistant Staphylococcus aureus after 24 hrs by NCCLS method. In a few lines:
as §1

Assay [4] has as its system Staphylococcus epidermidis. The assay can be described thus: Antibacterial activity against methicillin-resistant Staphylococcus epidermidis after 24 hrs by NCCLS method. The method in brief:
as §1

Another assay deals with Escherichia coli. In words: Antibacterial activity against Escherichia coli ATCC 11775 after 24 hrs by NCCLS method. Particulars: DSM 30083 = JCM 1649 = ATCC 11775, 24 h. In a few lines: as §2
Another assay deals with Enterococcus faecalis. The assay can be described thus: Antibacterial activity against Enterococcus faecalis after 24 hrs by NCCLS method. The method in brief:
as §2

For the next assay, the system named is Enterococcus faecium. The assay can be described thus: Antibacterial activity against Enterococcus faecium after 24 hrs by NCCLS method. The method in brief:
as §2

Assay [5] has as its system Staphylococcus aureus. In words: Antibacterial activity against methicillin-resistant Staphylococcus aureus clinical isolates infected in ip dosed mouse assessed as reduction in bacterial infection administered 1 hr after infection and measured after 7 days. In a few lines:
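Kunming mice, half male and half female, 19-23 g, 10 per group. Infected i.p. with 0.5 mL clinical MRSA isolate suspension (~10^7 CFU/mL). Single i.p. dose 1 h post-infection, five dose levels between 7.0 and 50.0 mg/kg depending on compound. Vehicle was DMSO:Tween-80:water 1:1:8, or water for valnemulin. ED50 by Probit analysis from survival after 7 days; 95% confidence ranges.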

Take `C=C[C@]1(C)C[C@@H](OC(=O)CSc2nc(NC(=O)CN3CCOCC3)c3cc[nH]c3n2)[C@]2(C)[C@H](C)CC[C@]3(CCC(=O)[C@H]32)[C@@H](C)[C@@H]1O`: the MIC (in general, the lowest concentration that inhibits growth of the organism) in assay [1] stood at 0.25 µg/mL (≈ 0.382 µM); in the assay on Staphylococcus aureus [2] it was 0.125 µg/mL (≈ 0.191 µM); with Pasteurella multocida, 32 µg/mL (≈ 48.9 µM); in the assay on Staphylococcus aureus [3] it was 0.25 µg/mL (≈ 0.382 µM); in assay [4] it was 0.25 µg/mL (≈ 0.382 µM); in the assay on Escherichia coli, 64 µg/mL (≈ 97.9 µM). Further, the values for the MIC in the assay on Enterococcus faecalis and in the assay with Enterococcus faecium were 64 µg/mL (≈ 97.9 µM) and 0.25 µg/mL (≈ 0.382 µM), respectively.

As to `C=C[C@]1(C)C[C@@H](OC(=O)CSc2nc(NC(=O)CN3CCC(c4ccccc4)CC3)c3cc[nH]c3n2)[C@]2(C)[C@H](C)CC[C@]3(CCC(=O)[C@H]32)[C@@H](C)[C@@H]1O`, the MIC (in assay [1]; against Staphylococcus aureus [2]; in the assay on Staphylococcus aureus [3]; in assay [4]) was 0.25 µg/mL (≈ 0.343 µM) in each case.

In the case of `C=C[C@]1(C)C[C@@H](OC(=O)CSc2nc(NC(=O)CNC3CCCCC3)c3cc[nH]c3n2)[C@]2(C)[C@H](C)CC[C@]3(CCC(=O)[C@H]32)[C@@H](C)[C@@H]1O`, the MIC in assay [1] is 0.5 µg/mL (≈ 0.751 µM); against Staphylococcus aureus [2], 0.5 µg/mL (≈ 0.751 µM); against Pasteurella multocida, 64 µg/mL (≈ 96.1 µM); in the assay with Staphylococcus aureus [3], 1 µg/mL (≈ 1.5 µM); in [4] it was 0.5 µg/mL (≈ 0.751 µM); with Escherichia coli, above 64 µg/mL. For the same molecule, the MIC in the assay on Enterococcus faecalis was 64 µg/mL (≈ 96.1 µM); in the assay on Enterococcus faecium it was 0.5 µg/mL (≈ 0.751 µM).

Turning to `C=C[C@]1(C)C[C@@H](OC(=O)CSc2nc(NC(=O)CNC3CC3)c3cc[nH]c3n2)[C@]2(C)[C@H](C)CC[C@]3(CCC(=O)[C@H]32)[C@@H](C)[C@@H]1O`, the MIC in [1] was 0.125 µg/mL (≈ 0.2 µM); in the assay with Staphylococcus aureus [2] it was 0.125 µg/mL (≈ 0.2 µM); in the assay on Pasteurella multocida, 32 µg/mL (≈ 51.3 µM); with Staphylococcus aureus [3], 0.25 µg/mL (≈ 0.401 µM); in [4], 0.25 µg/mL (≈ 0.401 µM); against Escherichia coli, above 64 µg/mL. Further, the MIC against Enterococcus faecalis was determined as 64 µg/mL (≈ 103 µM); in the assay with Enterococcus faecium, 0.25 µg/mL (≈ 0.401 µM).

Turning to `C=C[C@]1(C)C[C@@H](OC(=O)CSc2nc(NC(=O)CN3CCN(C)CC3)c3cc[nH]c3n2)[C@]2(C)[C@H](C)CC[C@]3(CCC(=O)[C@H]32)[C@@H](C)[C@@H]1O`, the minimum inhibitory concentration (MIC) in assay [1] was 0.25 µg/mL (≈ 0.375 µM); against Staphylococcus aureus [2] it was 0.125 µg/mL (≈ 0.187 µM); in the assay with Pasteurella multocida, 32 µg/mL (≈ 48 µM); in the assay on Staphylococcus aureus [3], 1 µg/mL (≈ 1.5 µM); in assay [4], 0.5 µg/mL (≈ 0.75 µM); against Escherichia coli, above 64 µg/mL. In addition, the MIC amounted to 64 µg/mL (≈ 96 µM) with Enterococcus faecalis and 0.5 µg/mL (≈ 0.75 µM) in the assay with Enterococcus faecium.

With `C=C[C@]1(C)C[C@@H](OC(=O)CSc2nc(NC(=O)CN3CCC(N4CCCCC4)CC3)c3cc[nH]c3n2)[C@]2(C)[C@H](C)CC[C@]3(CCC(=O)[C@H]32)[C@@H](C)[C@@H]1O`, the minimal inhibitory concentration (MIC) in assay [1] is 0.25 µg/mL (≈ 0.34 µM); in the assay on Staphylococcus aureus [2], 0.5 µg/mL (≈ 0.68 µM); in the assay on Pasteurella multocida, 64 µg/mL (≈ 87.1 µM); against Staphylococcus aureus [3], 0.5 µg/mL (≈ 0.68 µM); in assay [4], 0.5 µg/mL (≈ 0.68 µM); in the assay on Escherichia coli, 64 µg/mL (≈ 87.1 µM). Further, the minimum inhibitory concentration (MIC) is 64 µg/mL (≈ 87.1 µM) in the assay on Enterococcus faecalis and 0.0625 µg/mL (≈ 0.085 µM) with Enterococcus faecium.

For the molecule `C=C[C@]1(C)C[C@@H](OC(=O)CSc2nc(NC(=O)CN3CCN(c4ccccc4)CC3)c3cc[nH]c3n2)[C@]2(C)[C@H](C)CC[C@]3(CCC(=O)[C@H]32)[C@@H](C)[C@@H]1O`, the MIC in assay [1] is 0.5 µg/mL (≈ 0.686 µM); against Staphylococcus aureus [2] it was 1 µg/mL (≈ 1.37 µM); against Pasteurella multocida it was 64 µg/mL (≈ 87.8 µM); with Staphylococcus aureus [3], 1 µg/mL (≈ 1.37 µM); in assay [4], 1 µg/mL (≈ 1.37 µM); with Escherichia coli, above 64 µg/mL. Further, the values for the MIC against Enterococcus faecalis and with Enterococcus faecium were 64 µg/mL (≈ 87.8 µM) and 1 µg/mL (≈ 1.37 µM), respectively.

Take `C=C[C@]1(C)C[C@@H](OC(=O)CSc2nc(NC(=O)CN3CCC(N(C)C)CC3)c3cc[nH]c3n2)[C@]2(C)[C@H](C)CC[C@]3(CCC(=O)[C@H]32)[C@@H](C)[C@@H]1O`: the MIC in assay [1] was 0.5 µg/mL (≈ 0.719 µM); in the assay on Staphylococcus aureus [2] it was 0.5 µg/mL (≈ 0.719 µM); against Pasteurella multocida it was 64 µg/mL (≈ 92.1 µM); against Staphylococcus aureus [3], 1 µg/mL (≈ 1.44 µM); in [4], 0.5 µg/mL (≈ 0.719 µM); in the assay on Escherichia coli it was above 64 µg/mL. Moreover, the values for the minimum inhibitory concentration (MIC) in the assay on Enterococcus faecalis and against Enterococcus faecium were 64 µg/mL (≈ 92.1 µM) and 1 µg/mL (≈ 1.44 µM), respectively.

`C=C[C@]1(C)C[C@@H](OC(=O)CSc2nc(N)c3cc[nH]c3n2)[C@]2(C)[C@H](C)CC[C@]3(CCC(=O)[C@H]32)[C@@H](C)[C@@H]1O`: the MIC in assay [1] is 1 µg/mL (≈ 1.9 µM); in the assay with Staphylococcus aureus [2] it was 1 µg/mL (≈ 1.9 µM); with Pasteurella multocida it was 64 µg/mL (≈ 122 µM); against Staphylococcus aureus [3], 1 µg/mL (≈ 1.9 µM); in assay [4], 2 µg/mL (≈ 3.8 µM); in the assay on Escherichia coli, above 64 µg/mL. In addition, the MIC against Enterococcus faecalis amounted to 64 µg/mL (≈ 122 µM); against Enterococcus faecium it was 1 µg/mL (≈ 1.9 µM).

For `C=C[C@]1(C)C[C@@H](OC(=O)CSc2nc(NC(=O)CN3CCC(O)CC3)c3cc[nH]c3n2)[C@]2(C)[C@H](C)CC[C@]3(CCC(=O)[C@H]32)[C@@H](C)[C@@H]1O`, the MIC is 1 µg/mL (≈ 1.5 µM) in assay [1], 2 µg/mL (≈ 2.99 µM) in the assay on Staphylococcus aureus [3] and 1 µg/mL (≈ 1.5 µM) in assay [4].

With `C=C[C@]1(C)C[C@@H](OC(=O)CSc2nc(NC(=O)CN3CCCCC3)c3cc[nH]c3n2)[C@]2(C)[C@H](C)CC[C@]3(CCC(=O)[C@H]32)[C@@H](C)[C@@H]1O`, the ED50 (as a rule, the midpoint of the dose-response relation) in the assay with Staphylococcus aureus [5] was found to be 19.7 mg/kg. Moreover, the minimum inhibitory concentration (MIC) in assay [1] was determined as 0.0625 µg/mL (≈ 0.0959 µM); against Staphylococcus aureus [2], 0.0625 µg/mL (≈ 0.0959 µM); against Pasteurella multocida, 32 µg/mL (≈ 49.1 µM); against Staphylococcus aureus [3] it was 0.125 µg/mL (≈ 0.192 µM); in assay [4], 0.125 µg/mL (≈ 0.192 µM); with Escherichia coli it was 64 µg/mL (≈ 98.2 µM). Further, the MIC came to 32 µg/mL (≈ 49.1 µM) against Enterococcus faecalis and 0.125 µg/mL (≈ 0.192 µM) against Enterococcus faecium.

With `C=C[C@]1(C)C[C@@H](OC(=O)CSc2nc(NC(=O)CN3CCC(CO)CC3)c3cc[nH]c3n2)[C@]2(C)[C@H](C)CC[C@]3(CCC(=O)[C@H]32)[C@@H](C)[C@@H]1O`, the minimum inhibitory concentration (MIC) in assay [1] was 0.125 µg/mL (≈ 0.183 µM); in the assay on Staphylococcus aureus [2], 0.25 µg/mL (≈ 0.367 µM); in the assay on Pasteurella multocida, 64 µg/mL (≈ 93.9 µM); with Staphylococcus aureus [3] it was 0.25 µg/mL (≈ 0.367 µM); in assay [4], 0.125 µg/mL (≈ 0.183 µM); in the assay with Escherichia coli, above 64 µg/mL. The minimum inhibitory concentration (MIC) turned out to be 64 µg/mL (≈ 93.9 µM) against Enterococcus faecalis and 0.25 µg/mL (≈ 0.367 µM) in the assay with Enterococcus faecium.

As for `C=C[C@]1(C)C[C@@H](OC(=O)CSc2nc(NC(=O)CN3CCN(c4ccccn4)CC3)c3cc[nH]c3n2)[C@]2(C)[C@H](C)CC[C@]3(CCC(=O)[C@H]32)[C@@H](C)[C@@H]1O`, the minimal inhibitory concentration (MIC) in assay [1] was 0.5 µg/mL (≈ 0.685 µM); with Staphylococcus aureus [2], 1 µg/mL (≈ 1.37 µM); in the assay on Pasteurella multocida, above 64 µg/mL; against Staphylococcus aureus [3], 0.5 µg/mL (≈ 0.685 µM); in [4], 0.5 µg/mL (≈ 0.685 µM); against Escherichia coli, above 64 µg/mL. Besides, the MIC in the assay with Enterococcus faecalis is 64 µg/mL (≈ 87.7 µM); in the assay with Enterococcus faecium, 0.25 µg/mL (≈ 0.342 µM).

Regarding `C=C[C@]1(C)C[C@@H](OC(=O)CSc2nc(NC(=O)CN3CCNCC3)c3cc[nH]c3n2)[C@]2(C)[C@H](C)CC[C@]3(CCC(=O)[C@H]32)[C@@H](C)[C@@H]1O`, the minimum inhibitory concentration (MIC) in [1] was 1 µg/mL (≈ 1.53 µM); with Staphylococcus aureus [2], 2 µg/mL (≈ 3.06 µM); against Pasteurella multocida, 32 µg/mL (≈ 49 µM); in the assay on Staphylococcus aureus [3], 4 µg/mL (≈ 6.13 µM); in assay [4], 1 µg/mL (≈ 1.53 µM); in the assay with Escherichia coli, above 64 µg/mL. The figures for the MIC against Enterococcus faecalis and with Enterococcus faecium were 64 µg/mL (≈ 98 µM) and 1 µg/mL (≈ 1.53 µM), respectively.
